A selection: hits, their analogues and other compounds. The true share with any hit is near 6.5%.
PostGolgi ctrl – inhibits growth of the yeast control strain. 5% of 98,000 active. efflux-deficient yeast background strain, growth absorbance A615, 16 h. inhibition, % at 10 µM. AID 738
Calb biofilm kill – kills Candida albicans biofilms | inhibition, % at 6 µM | C. albicans biofilm + clotrimazole, Alamar Blue | 0.14% of 85,000 active;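 active = inhibition above 20%; inactive = inhibition below 20%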;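 note: preformed 24 hr biofilms exposed to compound for 48 hr; 0% = biofilm without compound and 100% = blank killed by clotrimazole plus chlorhexidine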
PostGolgi yeast – growth inhibition of a yeast mutant, post-Golgi transport screen; inhibition, % at 10 µM; 0.9% of 98,000 active; post-Golgi transport phenotypic cell assay;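 note: yeast cells grown in 1536-well plates; yeast grown about 18 h at 30C before absorbance read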
Ecoli tolC – growth inhibitors of E. coli BW25113 tolC mutant; AID 573; OD615; 2.2% of 65,000 active; growth inhibition, % at 10 µM (by protocol);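 active = growth inhibition at or above a cutoff equal to the mean over every tested compound plus 3 SD, cut at about 60% in these data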;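 note: growth measured after 20 h incubation at 37 °C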
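Doses: one dose of 10 µM final / Material: E. coli BW25113 ΔtolC::kan, tolC deletion mutant strain / Buffer or medium: LB with kanamycin 50 µg/mL / Evaluation: percent growth inhibition / Detection: optical density read at 615 nm / Incubation: 37 °C, 20 h exposure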
Pyk2 oligo antag – antagonists of human Pyk2 oligomerization; Q14289; Q293 cells, Pyk2 FERM NanoBiT luminescence; active compounds read low; z-score (the deposit names both 25 µM and 10 µM); 0.83% of 99,000 active; AID 1347419;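 active = Z-score of -3 or lower, scaled per plate to the spread of control and sample wells; inactive = z-score above -3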;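 note: negative z-score means lost luminescence so less FERM oligomerization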
Target sequence (Q14289 whole entry, looked up): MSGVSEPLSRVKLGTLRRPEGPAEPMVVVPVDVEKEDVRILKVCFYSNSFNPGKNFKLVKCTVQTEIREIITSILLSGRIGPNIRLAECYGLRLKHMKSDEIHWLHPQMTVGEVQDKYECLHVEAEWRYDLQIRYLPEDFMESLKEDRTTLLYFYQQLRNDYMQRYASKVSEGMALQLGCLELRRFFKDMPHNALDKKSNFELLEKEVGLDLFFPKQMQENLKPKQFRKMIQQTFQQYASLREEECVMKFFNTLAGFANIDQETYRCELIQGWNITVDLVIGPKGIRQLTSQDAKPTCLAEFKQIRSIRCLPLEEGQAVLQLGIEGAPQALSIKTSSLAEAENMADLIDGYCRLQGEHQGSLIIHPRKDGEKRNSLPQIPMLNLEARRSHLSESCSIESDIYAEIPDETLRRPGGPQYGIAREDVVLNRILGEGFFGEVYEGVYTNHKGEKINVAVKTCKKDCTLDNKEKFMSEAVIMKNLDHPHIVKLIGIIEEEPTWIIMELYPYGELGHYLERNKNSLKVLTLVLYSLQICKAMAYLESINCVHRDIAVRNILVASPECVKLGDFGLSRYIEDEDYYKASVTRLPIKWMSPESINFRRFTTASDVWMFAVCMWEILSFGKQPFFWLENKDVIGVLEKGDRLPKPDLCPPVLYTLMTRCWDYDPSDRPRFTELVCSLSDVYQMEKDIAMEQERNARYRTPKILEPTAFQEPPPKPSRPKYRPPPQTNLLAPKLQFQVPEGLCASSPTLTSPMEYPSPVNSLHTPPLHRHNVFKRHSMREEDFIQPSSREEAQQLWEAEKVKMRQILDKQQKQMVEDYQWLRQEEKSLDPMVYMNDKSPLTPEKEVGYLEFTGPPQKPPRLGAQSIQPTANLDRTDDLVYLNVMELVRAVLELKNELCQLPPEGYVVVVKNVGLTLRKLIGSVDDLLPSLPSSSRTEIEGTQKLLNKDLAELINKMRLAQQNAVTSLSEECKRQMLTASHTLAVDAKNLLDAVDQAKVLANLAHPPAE
Ecoli WT expand – blocks growth of wild type E. coli BW25113. AID 710. growth inhibition, % at 100 µM. 0.15% of 98,000 active. OD600 absorbance;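 active = growth inhibition above about 50% at one test dose, limit read from the data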;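 note: growth measured after 20 h incubation at 37 °C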
* hit, by the source's call; x = no result shown; ! = a repeat was not active. Cut-off read from the data, not from the text of the source, unless noted: active = inhibition above about 30%; inactive = the rest.

SMILES	PostGolgi ctrl	Calb biofilm kill	PostGolgi yeast	Ecoli tolC	Pyk2 oligo antag	Ecoli WT expand
CCCCCc1c(C)nc(Nc2ccccc2)[nH]c1=O	24	1	12	75*	-0.27	1
O=C(COc1cccc2cccnc12)N1CCc2ccccc2C1	-3	7	-3	9	0.72	11
Cc1c(NC(=O)c2ccccc2N(C)S(=O)(=O)c2ccccc2)c(=O)n(-c2ccccc2)n1C	3	5	7	x	0.6	-8
CCOC(=O)c1ccc(NS(=O)(=O)c2cnc[nH]2)cc1	-3	7	7	-25	-0.11	9
CC(C)CC(=O)O/N=C1\C(=O)N(c2ccccc2)c2ccccc21	22	x	2	x	-0.71	-6
O=S(=O)(Nc1nccs1)c1ccc(Cl)cc1	3	6	12	x	0.3	18
CS(=O)(=O)c1nc(-c2cccs2)cc(C(F)(F)F)n1	55*	13	8	11	x	12
COC(=O)c1sccc1NC(=O)c1ccc(C)s1	x	-1	x	x	-0.91	x
CCNc1nc2c(c(=O)n(Cc3ccccc3)c(=O)n2C)n1Cc1ccccc1	30*	x	-1	33	-3.5*	-6
Cc1ccc(CN2C(=O)CCSc3ccc(Cl)cc32)cc1	46*	x	4	x	-1.5	0
Cc1nn(-c2ccccc2)c(C)c1C(=O)OCC(=O)N1c2ccccc2NC(=O)C1(C)C	0	5	-8	x	-0.92	10
CC(CCc1ccccc1)NC(=O)CN1CCN(Cc2ccc(Cl)cc2)C1=O (stereo not drawn)	15	7	2	x	x	2
CC(CCc1ccccc1)NC(=O)C(Cc1ccccc1)NS(=O)(=O)c1cccs1 (stereo not drawn)	20	33*	-1	x	0.01	2
O=C(NCc1ccccn1)C1CCN(S(=O)(=O)N2CCCC2)CC1	39*	2	-1	-3	-0.66	1
Cc1ccc(C)c(N2CCN(C(=O)c3ccc(CS(=O)(=O)c4ccccc4C)o3)CC2)c1	38*	8	5	52	-2.1	-16
CCCn1c(CCC(=O)O)ccc1-c1cccs1	4	8	3	14	-0.05	4
CC1(C)CC(NC(=O)CCC2CCCC2)CC(C)(C)N1	40*	-2	-8	-1	0.5	7
CCOc1ccccc1-n1c(SCC(=O)NC2CCCC2)nnc1-c1ccoc1C	11	-5	13	8	-0.88	5
O=C(O)CCS(=O)(=O)c1nc(-c2cccs2)cc(C(F)(F)F)n1	16	1	4	x	0.55	13
O=C(Nc1ccc(F)cc1)C1CCC(N2C(=O)c3ccccc3C2=O)CC1 (stereo not drawn)	-7	9	-1	17	0.28	-19
CCc1c(C(=O)Nc2ccncc2)csc1C	21	3	14	-3	1.7	5
Cc1ccc2c(c1)N(CC(=O)NC1CCC(C)CC1)C(=O)CO2 (stereo not drawn)	5	8	12	-5	-0.62	-10
CC(=O)Nc1cc(NC(C)=O)cc(C(=O)OCC(=O)N2CC(C)OC(C)C2)c1 (stereo not drawn)	6	8	-2	-10	-0.39	1
CCCCCn1c(SCCCC)nc2c1c(=O)[nH]c(=O)n2C	33*	7	-8	34	-1.4	-7
CC(C)Oc1ccc(Cc2cnc(N)nc2N)cc1	-5	1	-11	x	0.14	71*
SMILES	PostGolgi ctrl	Calb biofilm kill	PostGolgi yeast	Ecoli tolC	Pyk2 oligo antag	Ecoli WT expand
C1CCN(c2c3c(nc4nnnn24)CCCC3)CC1	10	1	9	x	0.88	8
COCc1nc2ccccc2n1Cc1ccc(Br)cc1	36*	8	-3	47	0.41	6
O=C(CSc1nnnn1C1CCCC1)Nc1cccc(NC(=O)c2ccco2)c1	5	0	5	24	0.23	3
OC(CN1c2ccccc2Sc2ccccc21)Cn1nnc2ccccc21 (stereo not drawn)	47*	-3	10	39	-1.3	-9
CN1CCN(c2c(F)cc3c(=O)c(C(=O)O)cn4c3c2SCC4)CC1	5	6	3	100*	-0.56	100*
COc1cccc(N2C(=O)C(c3ccccc3)=C(c3nc4ccccc4s3)C2NC(C)=O)c1 (stereo not drawn)	8	10	-3	x	-1	0
O=C(OC1CCc2ccccc2C1=O)c1ccccc1O (stereo not drawn)	19	6	-6	68*	-0.77	6
COCCn1c(SCC(=O)NCc2ccc3c(c2)OCO3)nnc1-c1c[nH]c2ccccc12	-11	1	6	6	x	-5
Cc1nc(COC(=O)c2ccc(S(=O)(=O)N3CCCC3)cc2)cs1	-3	-1	-7	6	1.1	4
CC1CC(N(C(=O)c2ccco2)c2ccccc2)c2ccccc2N1 (stereo not drawn)	29	-1	-3	68*	-0.58	1
CCCCS(=O)CC(COc1ccc(Cl)cc1)OC(=O)c1ccccc1 (stereo not drawn)	42*	6	-4	35	-0.81	-12
CSc1nsc(SCC(=O)Nc2c(C)n(C)n(-c3ccccc3)c2=O)n1	9	-1	8	4	-1	6
CCc1ccc2c(CN3CCN(S(=O)(=O)c4ccc5c(c4)OCCO5)CC3)cc(=O)oc2c1	33*	x	5	12	-1.3	-7
CCOC(=O)c1sc2ccc(S(=O)(=O)N3CCOCC3)cc2c1N	8	6	11	-7	0.55	-3
Cc1ccc(C)c2c1[nH]c1ccc([N+](=O)[O-])cc12	54*	5	9	x	-0.67	-7
Cc1ccc(Oc2ccc(NC(=O)CCC(=O)OCC(=O)c3cccs3)cc2)cc1C	29	x	-3	x	0.18	-5
O=S(=O)(c1cc(Cl)ccc1Cl)N1CC2CCCN2c2ccc(C(F)(F)F)cc21 (stereo not drawn)	10	x	-4	x	-0.67	-10
CCOC(=O)COc1ccc2c(c1)C(=O)CC1(CCCCC1)O2	8	2	12	x	1.4	6
CC(/C=C1\SC(=O)N(CC(=O)Nc2cccc(O)c2)C1=O)=C\c1ccccc1	31*	x	0	x	-0.1	-7
Clc1ccc2nc(SCc3nnc(-c4ccccc4)o3)[nH]c2c1	24	-1	-8	44	-0.43	3
C=CCn1c(SCC(=O)Nc2sc(C)c(C)c2C(=O)OCC)nnc1-c1sc(N)nc1C	8	7	18	18	-4.5*	0
Cc1ccc(S(=O)(=O)Nc2nc3ccccc3s2)cc1	32*	4	0	x	-0.44	-1
O=C(c1cc2nc(-c3ccco3)cc(C(F)(F)F)n2n1)N1CCN(c2ccccc2)CC1	12	6	0	71*	-0.55	-7
CC12CC3(C)CC(C)(C1)CC(C(=O)NC1=NCCS1)(C2)C3	x	5	x	x	1.1	x
N#C/C=C(/N)N1CCN(c2ccc(Cl)c(Cl)c2)CC1	3	x	32*	x	0.25	14
COCC(C)NC(=O)CCS(=O)(=O)c1nc(-c2ccc(OC)cc2)cc(C(F)(F)F)n1 (stereo not drawn)	12	x	3	30	0.57	-2

Screening data deposited in PubChem BioAssay by several laboratories.
